Laboratory results taken from publication PMC7490575 (Molecular Diversity, 2020).

What was measured:
[1] = system: A/Puerto Rico/8/34 (H1N1) influenza virus; assay: Cell protection assay, influenza virus in MDCK cells; assay type: cell-based, influenza virus A/PR/8/34 (H1N1)
Coxsackie B3 virus = assay: Cell protection assay, Coxsackie B3 virus in Vero cells; assay type: cell-based, coxsackievirus B3
Method in brief: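 Confluent Vero monolayers given test compound, infected with Coxsackie B3 (m.o.i. 0.01), held 48 h at 36 °C, 5% CO2. Viability read by MTT (OD 540 nm) against virus-only wells; IC50 is 50% cell protection. […] SI = CC50/IC50.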

Compound | antiviral activity against influenza virus A/PR/8/34 (H1N1), in words [1] | antiviral activity against Coxsackie B3 virus, in words (Coxsackie B3 virus)
Cc1[nH]c(=O)[nH]c(=O)c1CCCc1cn([C@@H]2O[C@H](CO)[C@@H](O)[C@H]2O)nn1 [Compound 8n, 6-Methyl-5-{[1-(β-D-ribofuranosyl)-1H-1,2,3-triazol-4-yl]propyl}-2,4(1H,3H)-pyrimidine-dione] | antiviral activity was demonstrated | –
Cc1[nH]c(=O)[nH]c(=O)c1CCCCc1cn([C@@H]2O[C@H](CO)[C@@H](O)[C@H]2O)nn1 [Compound 8o, 6-Methyl-5-{[1-(β-D-ribofuranosyl)-1H-1,2,3-triazol-4-yl]butyl}-2,4(1H,3H)-pyrimidinedione] | completely inactive | –
Cc1[nH]c(=O)[nH]c(=O)c1Cc1cn([C@@H]2O[C@H](CO)[C@@H](O)[C@H]2O)nn1 [Compound 8m, 6-Methyl-5-{[1-(β-D-ribofuranosyl)-1H-1,2,3-triazol-4-yl]methyl}-2,4(1H,3H)-pyrimidinedione] | antiviral activity was demonstrated | –
NC(=O)c1ncn([C@@H]2O[C@H](CO)[C@@H](O)[C@H]2O)n1 [Ribavirin, 1-β-D-ribofuranosyl-1,2,4-triazole-3-carboxamide] | – | inactive
O=c1[nH]c(=O)n(CCCc2cn([C@@H]3O[C@H](CO)[C@@H](O)[C@H]3O)nn2)c2ccccc12 [Compound 4h, N1-{[1-(β-D-ribofuranosyl)-1H-1,2,3-triazol-4-yl]propyl}-2,4(1H,3H)-quinazolinedione] | antiviral activity was demonstrated | –
